Results as given in ChEMBL document CHEMBL1122439 (J Med Chem, 1983).
The source made the active and inactive calls. The calls are words filed in the database; no cut-off is given here.

Key:
[1] = pKa of heterocyclic component measured as proton gained; type: physicochemical
Procedure, shortened: (§1)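 Potentiometric titration in water with glass electrodes; heterocycle pKa taken as proton gained, urea-component pKa as proton lost; method upper limit pKa 11.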

[2] = pKa of urea component measured as proton lost reference pKa for the 3,4 diaminothiadiazole 1-oxide is ~11 in water; type: physicochemical; conditions: buffer; procedure, shortened: as §1
Canis familiaris [3] = assay: Effective dose administarted intravenously required for 50 % inhibition of acid output in dogs; value may range from 0.01-0.08; type: functional; conditions: Canis lupus familiaris, iv
Canis familiaris [4] = assay: % Inhibition of acid output in dogs at a dose of 0.03 mg/kg administered intravenously; type: functional; conditions: Canis lupus familiaris, route intravenous
Procedure, shortened: (§2)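 Dogs with chronic gastric fistula; gastric acid secretion evoked by maximal stimulating histamine dose (64 μg/kg, sc). Test agent given intravenously, or intragastrically via fistula for peroral dosing; percent inhibition of acid output recorded at the stated single dose.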

Canis familiaris [5] = assay: % Inhibition of acid output in dogs at a dose of 10 mg/kg administered perorally; type: functional; conditions: Canis lupus familiaris, route oral; procedure, shortened: as §2
Histamine H2 receptor = Histamine H2 receptor (Cavia porcellus, UniProt P47747); assay: Evaluated in vitro for Histamine H2 receptor inhibition using the dimaprit stimulated chronotropic response of the guinea pig atrium; type: tissue-based, Cardiac atrium
Histamine H2 receptor, sequence (P47747 whole entry): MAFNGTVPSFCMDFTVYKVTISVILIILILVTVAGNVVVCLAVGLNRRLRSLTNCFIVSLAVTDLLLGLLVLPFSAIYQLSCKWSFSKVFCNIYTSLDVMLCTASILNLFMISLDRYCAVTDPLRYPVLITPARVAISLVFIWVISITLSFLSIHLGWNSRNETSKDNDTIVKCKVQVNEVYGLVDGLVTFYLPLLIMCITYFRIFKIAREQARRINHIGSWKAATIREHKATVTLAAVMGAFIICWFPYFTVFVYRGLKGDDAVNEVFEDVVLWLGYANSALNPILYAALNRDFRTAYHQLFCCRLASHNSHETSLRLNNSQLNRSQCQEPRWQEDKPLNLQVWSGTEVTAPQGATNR
Procedure, shortened: (§3)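 Isolated guinea pig atria; chronotropic response to rising concentrations of H2 agonist dimaprit (10⁻⁷–10⁻⁴ M) in presence of test agent; three to four atria per test concentration; -log K_I = log(ED50 dose ratio − 1) − log(drug dose).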

Canis familiaris [6] = assay: Effective dose administarted intravenously required for 50 % inhibition of acid output in dogs; value may range from 0.01-0.02; type: functional; conditions: Canis lupus familiaris, iv
Canis familiaris [7] = assay: % Inhibition of acid output in dogs at a dose of 5.0 mg/kg administered intravenously; type: functional; conditions: Canis lupus familiaris, route intravenous; procedure, shortened: as §2
Canis familiaris [8] = assay: % Inhibition of acid output in dogs at a dose of 20 mg/kg administered perorally; type: functional; conditions: Canis lupus familiaris, route oral; procedure, shortened: as §2
[9] = molecular target: Histamine H2 receptor (Cavia porcellus) (UniProt P47747); assay: Evaluated in vitro for Histamine H2 receptor inhibition using the dimaprit stimulated chronotropic response of the guinea pig atrium; inact means inactive at 8 x 10 -8 M; type: tissue-based; conditions: Cardiac atrium, in the assay text read “8 x 10 -5 M” for “8 x 10 -8 M”; procedure, shortened: as §3
Histamine H2 receptor (Cavia porcellus), sequence (P47747 whole entry): as above

Canis familiaris [10] = assay: % Inhibition of acid output in dogs at a dose of 3.0 mg/kg administered intravenously; type: functional; conditions: Canis lupus familiaris, route intravenous; procedure, shortened: as §2
Canis familiaris [11] = assay: Effective dose administarted perorally required for 50 % inhibition of acid output in dogs; type: functional; conditions: Canis lupus familiaris, po
Canis familiaris [12] = assay: Effective dose administarted intravenously required for 50 % inhibition of acid output in dogs; value may range from 0.15-0.18; type: functional; conditions: Canis lupus familiaris, iv
Canis familiaris [13] = assay: Effective dose administarted intravenously required for 50 % inhibition of acid output in dogs; Value may range from 0.01-0.03; type: functional; conditions: Canis lupus familiaris, iv
Canis familiaris [14] = assay: Effective dose administarted perorally required for 50 % inhibition of acid output in dogs; value may range from 0.7-10.9; type: functional; conditions: Canis lupus familiaris, po

Row | pKa [1] | Ki (Histamine H2 receptor) | SMILES | inhibition in vivo at 0.03 mg/kg (Canis familiaris [4]) | inhibition in vivo at 10 mg/kg (Canis familiaris [5]) | inhibition in vivo at 5 mg/kg (Canis familiaris [7]) | also measured
1 | 6.2 | 316 nM | N=C(N)Nc1nc(-c2cccc(Nc3n[s+]([O-])nc3N)c2)cs1 (configuration not stated) | 58% | 31% | – | pKa [2]: 8.9; ED50 (Canis familiaris [3]): 0.02 mg/kg
2 | 6 | 200 nM | CN/C(=C/[N+](=O)[O-])Nc1cccc(-c2csc(N=C(N)N)n2)c1 | 59% | 70% | – | pKa [2]: 9.2
3 | – | 398 nM | CNc1n[s+]([O-])nc1Nc1cccc(-c2csc(N=C(N)N)n2)c1 (configuration not stated) | 85% | 21% | – | ED50 (Canis familiaris [6]): 0.017 mg/kg
4 | – | 794 nM | Cc1[nH]cnc1-c1cccc(Nc2n[s+]([O-])nc2N)c1 (configuration not stated) | – | – | 5% | inhibition in vivo at 20 mg/kg (Canis familiaris [8]): 1%
5 | – | 15800 nM | CN/C(=C\[N+](=O)[O-])Nc1cccc(-c2[nH]cnc2C)c1 | – | – | 28% | inhibition in vivo at 20 mg/kg (Canis familiaris [8]): 54%
6 | – | – | C/N=C(\NC#N)Nc1ccc(-c2[nH]cnc2C)cc1 | – | – | 0% | -Log Ki [9]: inactive
7 | 6.2 | 31600 nM | CN/C(=C\[N+](=O)[O-])Nc1ccc(-c2csc(N=C(N)N)n2)cc1 | – | – | – | pKa [2]: 9.7; inhibition in vivo at 3 mg/kg (Canis familiaris [10]): 55%
8 | – | 39800 nM | CNC(=NC#N)Nc1cccc(-c2nc[nH]c2C)c1 | – | – | 48% | –
9 | – | – | C/N=C(\NC#N)Nc1ccccc1-c1[nH]cnc1C | – | – | 4% | -Log Ki [9]: inactive
10 | 7.1 | – | CNC(=NCCSCc1csc(N=C(N)N)n1)NC#N [TIOTIDINE] | – | – | – | ED50 (Canis familiaris [12]): 0.16 mg/kg; ED50 (Canis familiaris [11]): 0.12 mg/kg
11 | 6.2 | 316 nM | C/N=C(\NC#N)Nc1cccc(-c2csc(N=C(N)N)n2)c1 | 79% | 73% | – | ED50 (Canis familiaris [13]): 0.02 mg/kg; ED50 (Canis familiaris [14]): 2.81 mg/kg

Row | SMILES | pKa [1] | Ki (Histamine H2 receptor) | inhibition in vivo at 0.03 mg/kg (Canis familiaris [4]) | inhibition in vivo at 10 mg/kg (Canis familiaris [5]) | inhibition in vivo at 5 mg/kg (Canis familiaris [7]) | also measured
12 | CN/C(=N\CCSCc1nc[nH]c1C)NC#N [CIMETIDINE] | 6.4 | – | – | – | – | ED50 (Canis familiaris [11]): 2.86 mg/kg
